PolyA inhibitor = blocks polyadenylation in yeast reporter cells; S. cerevisiae SKY197-pL101 polyadenylation reporter, beta-gal luminescence; efflux-impaired pdr1/pdr3 knockout yeast; score 100 = 6 SD above DMSO; activity score, % at 12 µM; 300,000 tested, 0.02% active; AID 1875;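 active means lowest replicate activity score at least 50, where 100 means six control SD above control mean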;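 further: yeast exposed to compound for 9 h at 30 °C; higher score means more reporter readthrough which indicates perturbed polyadenylation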
HSF1 inh = HSF1 inhibition; NIH3T3-HGL HSE-luciferase, MG132-induced, luminescence 8 h; stronger effect = lower value; activity change, negative = inhibition, % at 7.5 µM (by protocol); 300,000 tested, 0.77% active; AID 2098;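 active means more than half of replicate wells show activity change below -50%, luminescence cut by over half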;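 further: luciferase reports HSF-1 transcriptional activity via heat shock element; 0% = median of DMSO wells and -100% = zero luminescence signal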
PERK inh = inhibitors of human PERK kinase. 220,000 tested, 0.17% active. inhibition, % at 5.6 µM. CHO PERK-DD fusion, SEAP luminescence translation reporter. Q9NZJ5;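 active means inhibition above the mean inhibition of all tested compounds plus 3 SD, set separately per screening campaign, cut at about 2.9% in these data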;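 further: PERK kinase domain activated by AP20187 dimerizer at 100 nM; 0% = DMSO with dimerizer and 100% = rapamycin at 8.4 µM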
Hsp70 activator = Hsp70 transcriptional activation, primary screen; HeLa Hsp70 promoter luciferase reporter, luminescence; scaled: vehicle 0, proteasome-inhibitor control 100%; activation, % at 10 µM; 200,000 tested, 0.04% active;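 active means activation above the mean across all tested compounds plus 3 SD, cutoff set per campaign, cut at about 5.5% in these data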;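 further: 100% = MG132 at 30 µM as the positive control and 0% = DMSO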
AHR act = human AHR activation. AHR-responsive luciferase reporter cells, luminescence. activation, % at 5 µM. 320,000 tested, 2.5% active; in the data active means activation above about 47%;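 further: 0% = vehicle wells and 100% = reference agonist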
STAT3 activator = increases IL-6 driven STAT3 reporter signal; U3A cells, IL-6 STAT3-luciferase reporter, luminescence; 100% = signal with IL-6 EC80 alone; activation (% of control), % at 5.6 µM; 190,000 tested, 0.91% active;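 active means activation above the screen-wide mean of compound activation plus 3 SD, cut at about 130% in these data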;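 further: 0% = background luminescence of wells with medium and substrate only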
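Test system: STAT3-luciferase reporter U3A cells; Detection: reporter luminescence signal; Times: 1 h compound pre-exposure, 6 h IL-6 stimulation, 37 °C; Benchmarks: IL-6-only high control; Also added: IL-6 stimulus at 33 ng/mL final.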
Active calls of the source: *; nt = not tested or not shown. The list is not random: actives were taken first. Their share in the collection is about 3.6%.

SMILES	PolyA inhibitor	HSF1 inh	PERK inh	Hsp70 activator	AHR act	STAT3 activator
Cc1ccc(-c2nnn(CC(=O)N3CCCCC3)n2)cc1	29.7	3.3	nt	nt	8.2	nt
COCc1cc(C)nc(NCCc2ccccc2)c1C#N	-4.5	5.8	0.4	-0.2	41.9	94.6
CCC(=O)Nc1cccc(NC(=S)NC(=O)c2cccs2)c1	-6.8	64.1	0.0	0.3	49.7*	109.1
CCOc1ccc(CCNC(=O)c2cc(=O)[nH]c3ccc(S(=O)(=O)N(CC)CC)cc23)cc1OCC	1.8	-10.2	nt	nt	-0.7	nt
Cn1cc(C(=O)N/N=C/C=C/c2ccccc2)ccc1=O	-3.6	-8.4	0.9	-0.4	9.0	104.3
CCOC(=O)c1cn[nH]c1NC(=S)Nc1ccc(OC)cc1	-0.3	-53.7*	2.0	nt	0.6	nt
CCCCn1c(N)c(N(C)C(=O)c2c(C)nn(-c3ccccc3)c2C)c(=O)[nH]c1=O	nt	nt	nt	nt	-0.7	nt
Cc1ccc(CNC(=O)/C=C/c2c(Cl)cccc2Cl)cc1	6.0	-1.2	0.8	-0.2	-2.2	105.0
c1ccc(Cn2nnnc2C(c2cccnc2)N2CCN(c3ccccc3)CC2)cc1 (configuration not stated)	-47.2	-4.7	-0.5	0.0	79.0*	97.7
CCc1cccc2c(C#N)cn(CC(=O)NCc3ccco3)c12	1.0	1.7	0.5	-0.1	4.0	98.1
COc1ccc(-n2nnc3c(SC(C(C)=O)C(=O)N(C)C)ncnc32)cc1 (configuration not stated)	-5.4	2.5	nt	nt	66.0*	nt
CC(C)OC(=O)c1sc2nc(-c3ccccc3)ccc2c1N	-10.6	-66.8*	1.4	0.1	-9.1	56.2
COc1ccccc1NC(=O)c1cnc(Nc2ccccc2OC)c2ccccc12	-15.5	-3.1	-1.4	0.2	73.2*	99.1
Cc1ccc(F)cc1NC(=O)CCNC(=O)c1ccc([N+](=O)[O-])cc1	11.7	-67.9*	nt	nt	-1.0	nt
CN1CCN(/N=C/c2nc(-c3ccc(Cl)cc3)n3ccccc23)CC1	-11.9	-11.4	-0.1	-0.2	48.3*	113.3
Cc1onc(-c2c(F)cccc2Cl)c1C(=O)c1ccc(F)cc1	0.1	-8.1	0.5	nt	-2.9	nt
N#Cc1cccc(-n2nnnc2-c2ccc3c(c2)OCO3)c1	8.8	6.2	0.7	-0.1	56.8*	113.0
C=CCN=C1NN=C(c2ccc3c(c2)OCCO3)CS1	-11.9	-55.9*	-0.4	-0.4	-2.7	25.1
O=C(CSC(=S)N1CCCCC1)Nc1ncc2c(n1)CCCC2=O	-3.0	-52.1*	0.1	nt	0.9	nt
Cc1cc(Nc2ccc3c(c2)OCCO3)c2cc(Cl)ccc2n1	6.6	-57.5*	-1.0	-0.1	40.5	93.9
COC(=O)c1oc2ccccc2c1N	15.6	2.5	1.2	0.1	77.0*	91.5
Cc1cc(C)nc(NNC2=CC(=[N+]3CCCCC3)CC(C)(C)C2)n1	-6.5	-71.0*	-0.2	-0.2	3.2	107.7
COc1ccc(S(=O)(=O)N2CC(C)N(C(=O)N3CCOCC3)C2)cc1 (configuration not stated)	-11.4	-0.8	nt	nt	2.8	nt
CSc1nsc(SC)c1C(=O)Nc1ccc(Cl)cc1	-94.4	nt	0.4	nt	58.0*	nt
CCNc1nc(NCC)n2c(SCC(=O)Nc3ccc(CC)cc3)nnc2n1	1.1	-2.6	nt	nt	49.8*	nt
SMILES	PolyA inhibitor	HSF1 inh	PERK inh	Hsp70 activator	AHR act	STAT3 activator
O=C(COC(=O)c1cccs1)c1ccc2ccccc2c1	-5.8	-1.4	1.1	0.2	2.3	104.3
COc1ccccc1NC(=O)Nc1sccc1-c1nc2ccccc2s1	-12.5	12.4	0.0	nt	32.7	nt
CCc1ccccc1NC(=O)CCS(=O)(=O)c1ccc(OC)cc1	-13.1	-79.4*	nt	nt	1.1	nt
COc1ccc(CCn2c(S)nc3ccccc3c2=O)cc1	-24.2	-2.6	nt	nt	67.7*	nt
Cc1cccc2c(C(=O)N3CCCCC3)cc(-c3ccccc3)nc12	-28.6	20.3	nt	nt	10.5	nt
Cc1sc2ncnc(N3CCC(C(=O)Nc4nc(-c5cccs5)cs4)CC3)c2c1C	14.9	-53.6*	nt	nt	7.5	nt
O=C(Nc1ccc2c(c1)OCO2)c1c(F)c(F)c(F)c(F)c1F	nt	4.2	0.2	-0.2	9.7	105.8
COc1ccc(-c2nc(CSCC(=O)NC3CCCC3)c(C)o2)cc1OC	3.6	-0.2	nt	nt	4.6	nt
N#C/C(=C\c1ccc(-c2ccccc2C(=O)O)o1)c1nc2ccccc2[nH]1	-12.0	1.4	nt	nt	14.4	nt
Nc1ccc(N=Nc2ccccc2)c(N)n1	2.2	11.0	0.4	-0.3	3.1	100.1
COc1ccc(N(CC(=O)N/N=C/c2cccs2)S(=O)(=O)c2ccccc2)cc1	-10.4	-5.0	-0.6	-0.3	64.0*	93.5
Cn1ccnc1Sc1ccc(/C=N/NC(=O)c2ccccc2[N+](=O)[O-])cc1[N+](=O)[O-]	12.2	6.2	1.0	0.1	1.7	100.9
O=C(c1ccco1)N1N=C(c2ccco2)CC1c1ccc(Cl)cc1Cl (configuration not stated)	nt	nt	nt	nt	0.4	nt
CC1(C)CC(=O)C(N=Nc2ccc(OC(F)F)cc2)=C(O)C1	-16.1	-56.1*	0.4	0.1	-0.2	91.7
Cc1nc(-c2cccnc2)sc1C(=O)Nc1cccc(C(F)(F)F)c1	10.1	5.7	-0.8	-0.2	17.9	90.6
CSCCC(NC(=O)c1ccccc1Cl)C(=O)NNC(=O)c1ccccc1O (configuration not stated)	-2.2	-1.0	nt	nt	57.6*	nt
N#Cc1ccc(-c2nnnn2-c2ccc3c(c2)OCO3)cc1	-11.4	-5.7	0.4	-0.2	4.1	101.5
O=C(c1ccccc1)c1nn(-c2ccccc2)c(=O)cc1C(F)(F)F	14.7	6.4	0.7	-0.5	4.2	93.2
CCOC(=O)C1CCN(S(=O)(=O)c2ccc3c(c2)CCN3C(=O)C2CCC2)CC1	-7.5	-1.2	nt	nt	-0.1	nt
O=C(N/N=C/c1ccc(F)c(F)c1)c1cc2c(s1)-c1ccccc1CC2	12.5	-6.2	0.2	-0.4	11.8	81.9
O=C(CCS(=O)(=O)c1ccccc1)Nc1nc(-c2ccccn2)cs1	-6.1	-23.9	0.2	-0.4	54.0*	102.4
Cc1ccc(C(=O)c2oc3nc(C)cc(C)c3c2N)cc1	-15.8	-6.9	-0.7	0.2	94.9*	95.7
